Assay results gathered from unrelated publications.
PDE3A: cGMP-inhibited 3',5'-cyclic phosphodiesterase 3A (PDE3A, Homo sapiens, UniProt Q14432)

| SMILES | target | test | setting | inhibition |
| --- | --- | --- | --- | --- |
| COc1cc(Nc2ncc(F)c(Nc3ccc4c(n3)NC(=O)C(C)(C)O4)n2)cc(OC)c1OC | Eukaryotic translation initiation factor 2-alpha kinase 1 (EIF2AK1, Homo sapiens, UniProt Q9BQI3) | binding, competition with immobilised ligand | 10 µM | 38% |
| Cn1cc(-c2cc(F)cc(N3CCn4c(cc5c4CCCC5)C3=O)c2CO)cc(Nc2ccc(N3CCN(C4COC4)CC3)cn2)c1=O | Serine/threonine-protein kinase TAO2 (TAOK2, Homo sapiens, UniProt Q9UL54) | enzyme activity, inhibitor | 0.1 µM | 7% |
| c1ccc(C(NCCNC(c2ccccc2)c2ccccc2)c2ccccc2)cc1 | PDE3A | cell-free assay, inhibitor | 10 µM | 0% |
| C[C@@H]1CCCN1CCCCOc1ccc2occc(=O)c2c1 | Bile salt-activated lipase (Homo sapiens, UniProt P19835) | enzyme activity, inhibitor, fluorescence | 10 µM | 6% |
| C#Cc1n[nH]c2c(-c3cn([C@@H](C)c4ccccc4)c(=O)[nH]c3=O)cc(F)cc12 | Leucine-rich repeat serine/threonine-protein kinase 2 (LRRK2, Homo sapiens, UniProt Q5S007) | enzyme activity, inhibitor | 0.1 µM | 3.8% |
| C[C@H](C(=O)N[C@H]1COc2ccccc2[C@@H]1S(C)(=O)=O)c1ccc(F)cc1 | PDE3A | cell-free assay, inhibitor | 10 µM | -9% |
| O=C(Nc1cccnn1)N1CCN([C@@H]2CCOc3cc(C(F)(F)F)ccc32)CC1 | PDE3A | cell-free assay | 20 µM | 4% |
| N=C(N)c1ccc2cc(OC(=O)c3ccc(N=C(N)N)cc3)ccc2c1 | Ataxin-3 (ATXN3, Homo sapiens, UniProt P54252) | enzyme activity, inhibitor | 10 µM | 0% |
| Cn1cc(-c2cccc(N3CCc4c(sc5c4CC(C)(C)C5)C3=O)c2CO)cc(Nc2ccncn2)c1=O | Leucine-rich repeat serine/threonine-protein kinase 2 (LRRK2, Homo sapiens, UniProt Q5S007, G2019S) | enzyme activity, inhibitor | 1 µM | -15% |
| CCN(CC)CCCC[C@H](NC(=O)[C@H](CC(C)C)NC(=O)[C@H](C)NC(=O)[C@H](Cc1ccccc1)NC(=O)c1ccc(C(C)(C)C)cc1)C(=O)N[C@@H](CO)C(=O)OC | 5-hydroxytryptamine receptor 1A (HTR1A, Homo sapiens, UniProt P08908) | ligand displacement, radioligand | 10 µM | 19% |
| C#Cc1n[nH]c2c(-c3cn([C@@H](C)c4ccccn4)c(=O)[nH]c3=O)cc(F)cc12 | Mitogen-activated protein kinase 14 (MAPK14, Homo sapiens, UniProt Q16539) | enzyme activity, inhibitor | 0.1 µM | 4% |
